Experimental data published in ChEMBL document CHEMBL1154912, “Moluccensins H-J, 30-ketophragmalin limonoids from Xylocarpus moluccensis” (J Nat Prod, 2010).
≈ marks a conversion by molar mass, not a printed value. Calls of active or inactive are those of the source. No cut-off for these calls is given here.

Assays:
[1] = Cytotoxicity against human KATO III cells after 3 days by MTT assay; assay type: functional, cell-based, KATO III cell; conditions: 72 h
Outline: (§1)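 Cells grown in RPMI-1640 with 25 mM HEPES, 0.25% sodium bicarbonate, 5% FBS and 100 µg/mL kanamycin. Freshly trypsinized cells seeded at 5000 per well, compound added from DMSO-diluted stock, cultured three days. Attached cells stained with MTT, bound dye solubilized, absorbance read at 540 nm. IC50 (50% growth inhibition) averaged from at least six independent determinations.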

[2] = tested on: HepG2; assay: Cytotoxicity against human HepG2 cells after 3 days by MTT assay; assay type: functional, cell-based; conditions: HepG2, 72 h; outline: as §1
[3] = tested on: Staphylococcus hominis; assay: Antibacterial activity against Staphylococcus hominis ATCC 27844 by broth microdilution method; assay type: functional
Outline: (§2)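 Broth microdilution per NCCLS protocol in Mueller Hinton broth; serial doubling dilutions from 0.5 to 256 µg/mL; final inoculum 5 × 10^5 cfu/mL. MIC taken as lowest concentration with no visible growth judged by turbidity.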

[4] = tested on: SW-620; assay: Cytotoxicity against human SW620 cells after 3 days by MTT assay; assay type: functional, cell-based; conditions: SW-620, 72 h; outline: as §1
[5] = tested on: Enterococcus faecalis; assay: Antibacterial activity against Enterococcus faecalis ATCC 29212 by broth microdilution method; assay type: functional; outline: as §2
[6] = tested on: BT-474; assay: Cytotoxicity against human BT474 cells after 3 days by MTT assay; assay type: functional, cell-based; conditions: BT-474, 72 h; outline: as §1
[7] = Cytotoxicity against human ChaGo cells after 3 days by MTT assay; assay type: functional, cell-based; conditions: 72 h; outline: as §1

Compound | IC50 [1] [µg/mL] | IC50 [2] [µg/mL] | Activity [3] | IC50 [4] [µg/mL] | Activity [5] | IC50 [6] [µg/mL] | IC50 [7] [µg/mL] | MIC [3] [µg/mL] | MIC [5] [µg/mL]
COC(=O)C[C@H]1[C@]2(C)C[C@]3(O)[C@@](O)(C(=O)C4=C(CC[C@]5(C)C4=CC(=O)O[C@H]5c4ccoc4)[C@]13C)[C@H]2OC(C)=O [MOLUCCENSIN H] | > 10 | > 10 | inactive | > 10 | inactive | > 10 | > 10 | – | –
COC(=O)C[C@H]1[C@]2(C)C[C@@]3(O)[C@]1(C)[C@H]1CC[C@]4(C)C(=C1C(=O)[C@@]3(OC)[C@H]2OC(C)=O)CC(=O)O[C@H]4c1ccoc1 [MOLUCCENSIN I] | > 10 | > 10 | – | > 10 | – | > 10 | > 10 | 256 (≈ 460 µM) | 223 (≈ 401 µM)
COC(=O)C[C@H]1[C@]2(C)C[C@]3(O)[C@@H](C(=O)C4=C5CC(=O)O[C@@H](c6ccoc6)[C@]5(C)CC[C@@H]4[C@]13C)[C@H]2OC(C)=O [MOLUCCENSIN J] | > 10 | > 10 | inactive | > 10 | inactive | > 10 | > 10 | – | –
